According to ChEMBL document CHEMBL1154907, “Synthesis and preclinical evaluations of 2-(2-fluorophenyl)-6,7-methylenedioxyquinolin-4-one monosodium phosphate (CHM-1-P-Na) as a potent antitumor agent” (J Med Chem, 2010):
The source made the active and inactive calls. No cut-off for these calls is given here.

Columns and labels:
MDA-MB-231 = assay: Growth inhibition of human MDA-MB-231 cells by SRB assay; type: functional
Summary of the method: (§1)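 Human cancer cell panel; five concentrations from 10^-4 to 10^-8 M; growth measured by sulforhodamine B colorimetric method; GI50, TGI and LC50 derived from computer-analysed dose-response curves.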

SK-OV-3 [1] = assay: Induction of mitotic arrest in human SKOV3 cells assessed as increase in securin expression at 10 uM after 24 hrs by Western blot; type: functional, cell-based
Summary of the method: (§2)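 SKOV-3 cells in DMEM/F-12 with 10% fetal calf serum, treated with 10 μM or vehicle (DMSO). Lysates, 50 μg protein, resolved by SDS-PAGE, transferred to PVDF, probed for cyclin B1 or securin with β-actin loading control; ECL detection, bands quantified by phosphorimaging; at least three separate experiments.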

MKN-28 = assay: Growth inhibition of human MKN28 cells by SRB assay; type: functional; summary of the method: as §1
[2] = Growth inhibition of human RXF631L cells by SRB assay; type: functional, RXF 631
Summary of the method: (§3)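 Cancer cell panel; growth measured by sulforhodamine B colorimetric method across five concentrations from 10^-4 to 10^-8 M; GI50, TGI and LC50 derived from computer-analysed dose-response curves.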

U-251 = assay: Growth inhibition of human U251 cells by SRB assay; type: functional; summary of the method: as §3
Pepsin A (Sus scrofa) = Pepsin A (Sus scrofa) (UniProt P00791); assay: Inhibition of pig pepsin at 10 uM by enzyme assay
Summary of the method: (§4)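 Commercial spectrum screen of enzyme assays under standard protocols; percent inhibition tested at 10 μM; IC50 determined for targets showing significant inhibition at that concentration; SEM given where multiple independent determinations.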

Rattus norvegicus = organism: Rattus norvegicus; assay: Displacement of […] from benzodiazepine binding site of rat GABAA receptor at 10 uM radioligand binding assay
Summary of the method: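 Radioligand binding screen run by contract lab under standard protocols; rat GABA_A sites; single-point inhibition at 10 μM, with IC50 determined where inhibition was significant.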

SNB-75 = assay: Growth inhibition of human SNB75 cells by SRB assay; type: functional; summary of the method: as §3
HCT-116 = assay: Growth inhibition of human HCT116 cells by SRB assay; type: functional; summary of the method: as §1
[3] = molecular target: Mitogen-activated protein kinase 10 (Homo sapiens) (UniProt P53779); assay: Inhibition of human JNK3 at 10 uM by enzyme assay; summary of the method: as §4
NCI-H522 = assay: Growth inhibition of human NCI-H522 cells by SRB assay; type: functional; summary of the method: as §1
KM12 = assay: Growth inhibition of human KM12 cells by SRB assay; type: functional; summary of the method: as §1
MKN-45 = assay: Growth inhibition of human MKN45 cells by SRB assay; type: functional; summary of the method: as §1
OVCAR-3 [4] = assay: Antitumor activity against human OVCAR-3 cells xenografted in nude mouse assessed as increase in lifespan of organism at 200 mg/kg, ip administered in Q7D x 3 schedule relative to control; type: functional; conditions: route intraperitoneal
OVCAR-8 = assay: Growth inhibition of human OVCAR8 cells by SRB assay; type: functional; summary of the method: as §1
[5] = Growth inhibition of human HBC5 cells by SRB assay; type: functional; summary of the method: as §1
[6] = Toxicity in ip dosed nude mouse assessed as maximum tolerated dose; type: organism-based; conditions: in vivo
SK-OV-3 [7] = assay: Induction of mitotic arrest in human SKOV3 cells assessed as increase in cyclin B1 expression at 10 uM after 24 hrs by Western blot; type: functional, cell-based; summary of the method: as §2
[8] = Growth inhibition of human DMS144 cells by SRB assay; type: functional; summary of the method: as §1
OVCAR-3 [9] = assay: Antitumor activity against human OVCAR-3 cells xenografted in nude mouse assessed as increase in lifespan of organism at 134 mg/kg, ip administered in Q7D x 3 schedule relative to control; type: functional; conditions: route intraperitoneal
MKN-7 = assay: Growth inhibition of human MKN7 cells by SRB assay; type: functional; summary of the method: as §1
[10] = Growth inhibition of human MKN1 cells by SRB assay; type: functional, MKN-1; summary of the method: as §1
[11] = Growth inhibition of human HBC4 cells by SRB assay; type: functional; summary of the method: as §1
HCC 2998 = assay: Growth inhibition of human HCC2998 cells by SRB assay; type: functional; summary of the method: as §1
OVCAR-3 [12] = assay: Growth inhibition of human OVCAR-3 cells by SRB assay; type: functional; summary of the method: as §1
MCF7 = assay: Growth inhibition of human MCF7 cells by SRB assay; type: functional; summary of the method: as §1
[13] = Cmax in CD1 mouse at 10 mg/kg, ip; type: ADME, organism-based; set-up: dose 10 mg/kg, route intraperitoneal; conditions: in vivo
Summary of the method: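 Male CD-1 (Crl.) mice (22-24 g), single 10 mg/kg dose. Prodrug in 9% NaHCO3/water (1 mg/mL) given iv by tail vein or po by gavage after 4 h fast; parent given ip in cremophor/DMSO/saline 20/5/75 (2 mg/mL). Plasma sampled to 27 h, three mice per time point, acetonitrile precipitation, LC-MS/MS (ESI positive); parameters from mean plasma concentrations.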

SK-OV-3 [14] = assay: Induction of mitotic arrest in human SKOV3 cells assessed as microtubule disruption at 10 uM after 24 hrs by SDS-PAGE; type: functional, cell-based
NCI-H23 = assay: Growth inhibition of human NCI-H23 cells by SRB assay; type: functional; summary of the method: as §1
SK-OV-3 [15] = assay: Induction of mitotic arrest in human SKOV3 cells assessed as increase in […] upregulation at 10 uM after 24 hrs by SDS-PAGE; type: functional, cell-based
Summary of the method: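 SKOV-3 cells treated with vehicle (DMSO) or 10 μM for indicated times, or indicated doses for 24 h; whole-cell lysates resolved by SDS-PAGE, blotted and probed with anti-BubR1 mouse mAb; ECL detection.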

SF-268 = assay: Growth inhibition of human SF268 cells by SRB assay; type: functional; summary of the method: as §3

Chain of Pepsin A (Sus scrofa) (P00791 60-385 limits assumed): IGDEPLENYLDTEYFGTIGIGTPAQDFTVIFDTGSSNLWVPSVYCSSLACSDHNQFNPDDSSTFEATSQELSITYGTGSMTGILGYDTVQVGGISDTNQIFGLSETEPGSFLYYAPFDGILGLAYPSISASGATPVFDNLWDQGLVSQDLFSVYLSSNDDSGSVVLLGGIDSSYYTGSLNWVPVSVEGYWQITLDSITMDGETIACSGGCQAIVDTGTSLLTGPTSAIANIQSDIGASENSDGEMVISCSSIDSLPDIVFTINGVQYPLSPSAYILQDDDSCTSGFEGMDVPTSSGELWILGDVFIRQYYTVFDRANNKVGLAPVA
Chain of Mitogen-activated protein kinase 10 (Homo sapiens) (P53779 whole entry): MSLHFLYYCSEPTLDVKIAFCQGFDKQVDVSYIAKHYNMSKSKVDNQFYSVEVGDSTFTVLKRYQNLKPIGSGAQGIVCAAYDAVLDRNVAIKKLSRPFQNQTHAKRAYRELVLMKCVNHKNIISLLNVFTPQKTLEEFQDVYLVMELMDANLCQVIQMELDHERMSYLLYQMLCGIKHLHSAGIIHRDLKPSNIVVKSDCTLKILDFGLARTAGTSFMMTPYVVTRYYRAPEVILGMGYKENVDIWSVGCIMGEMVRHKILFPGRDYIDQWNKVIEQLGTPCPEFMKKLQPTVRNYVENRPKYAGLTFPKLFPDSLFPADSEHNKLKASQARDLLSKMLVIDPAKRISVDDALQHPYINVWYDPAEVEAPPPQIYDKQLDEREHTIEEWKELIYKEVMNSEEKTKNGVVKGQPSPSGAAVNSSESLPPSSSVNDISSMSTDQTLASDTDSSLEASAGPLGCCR

In the case of `O=c1cc(-c2ccccc2F)[nH]c2cc3c(cc12)OCO3`, the GI50 (MDA-MB-231; MDA-MB-231) is reported as 155 nM, the CC50 (MDA-MB-231; MDA-MB-231, read-out: pLC50 (converted)) is reported as greater than 100 µM and the TGI (MDA-MB-231; MDA-MB-231, read-out: pTGI (converted)) is reported as 52.5 µM. The Activity (SK-OV-3 [1]) was “Active”, the GI50 (MKN-28; MKN-28) was 112 nM and the CC50 (MKN-28; MKN-28, read-out: pLC50 (converted)) was greater than 100 µM. The TGI (MKN-28; MKN-28, read-out: pTGI (converted)) was 17.8 µM, the GI50 ([2]; RXF 631) was 79.4 nM and the CC50 ([2]; RXF 631, read-out: pLC50 (converted)) was greater than 100 µM. It also gave a TGI ([2]; RXF 631, read-out: pTGI (converted)) of 501 nM, a GI50 (U-251; U-251) of 69.2 nM and a CC50 (U-251; U-251, read-out: pLC50 (converted)) greater than 100 µM. It also gave a TGI (U-251; U-251, read-out: pTGI (converted)) of 18.2 µM, an inhibition (Pepsin A (Sus scrofa)) of 85% and an inhibition (Rattus norvegicus) of 83%. For the same compound, the GI50 (SNB-75; SNB-75) was 20 µM, the CC50 (SNB-75; SNB-75, read-out: pLC50 (converted)) was greater than 100 µM and the TGI (SNB-75; SNB-75, read-out: pTGI) was greater than 100 µM. It also gave a GI50 (HCT-116; HCT-116) of 64.6 nM, a CC50 (HCT-116; HCT-116, read-out: pLC50 (converted)) greater than 100 µM and a TGI (HCT-116; HCT-116, read-out: pTGI) greater than 100 µM. The inhibition [3] was 55%, the GI50 (NCI-H522; NCI-H522) was 60.3 nM and the CC50 (NCI-H522; NCI-H522, read-out: pLC50 (converted)) was greater than 100 µM. The TGI (NCI-H522; NCI-H522, read-out: pTGI (converted)) was 562 nM, the GI50 (KM12; KM12) was 67.6 nM and the CC50 (KM12; KM12, read-out: pLC50 (converted)) was greater than 100 µM. It also gave a TGI (KM12; KM12, read-out: pTGI) greater than 100 µM, a GI50 (MKN-45; MKN-45) of 57.5 nM and a CC50 (MKN-45; MKN-45, read-out: pLC50 (converted)) greater than 100 µM. It also gave a TGI (MKN-45; MKN-45, read-out: pTGI) greater than 100 µM, an Activity (OVCAR-3 [4]) of 124% and a GI50 (OVCAR-8; OVCAR-8) of 162 nM. The CC50 (OVCAR-8; OVCAR-8, read-out: pLC50 (converted)) was greater than 100 µM, the TGI (OVCAR-8; OVCAR-8, read-out: pTGI (converted)) was 794 nM and the GI50 ([5]; HBC5) was 776 nM. The CC50 ([5]; HBC5, read-out: pLC50 (converted)) was greater than 100 µM, the TGI ([5]; HBC5, read-out: pTGI) was greater than 100 µM and the MTD [6] was 200 mg/kg. The Activity (SK-OV-3 [7]) was “Active”, the GI50 ([8]; DMS144) was 53.7 nM and the CC50 ([8]; DMS144, read-out: pLC50 (converted)) was greater than 100 µM. It also gave a TGI ([8]; DMS144, read-out: pTGI (converted)) of 676 nM, an Activity (OVCAR-3 [9]) of 133% and a GI50 (MKN-7; MKN-7) of 45.7 nM. It also gave a CC50 (MKN-7; MKN-7, read-out: pLC50 (converted)) greater than 100 µM, a TGI (MKN-7; MKN-7, read-out: pTGI) greater than 100 µM and a GI50 ([10]; MKN-1) of 77.6 nM. For the same compound, the CC50 ([10]; MKN-1, read-out: pLC50 (converted)) was greater than 100 µM, the TGI ([10]; MKN-1, read-out: pTGI) was greater than 100 µM and the GI50 ([11]; HBC4) was 347 nM. The CC50 ([11]; HBC4, read-out: pLC50 (converted)) was greater than 100 µM, the TGI ([11]; HBC4, read-out: pTGI) was greater than 100 µM and the GI50 (HCC 2998; HCC 2998) was 129 nM. The CC50 (HCC 2998; HCC 2998, read-out: pLC50 (converted)) was greater than 100 µM, the TGI (HCC 2998; HCC 2998, read-out: pTGI (converted)) was 1260 nM and the GI50 (OVCAR-3 [12]; OVCAR-3) was 7.08 µM. The CC50 (OVCAR-3 [12]; OVCAR-3, read-out: pLC50 (converted)) was greater than 100 µM, the TGI (OVCAR-3 [12]; OVCAR-3, read-out: pTGI) was greater than 100 µM and the GI50 (MCF7; MCF7) was 158 nM. It also gave a CC50 (MCF7; MCF7, read-out: pLC50 (converted)) greater than 100 µM, a TGI (MCF7; MCF7, read-out: pTGI) greater than 100 µM and a Cmax [13] of 155 ng/mL. The Activity (SK-OV-3 [14]) was “Active”, the GI50 (NCI-H23; NCI-H23) was 1170 nM and the CC50 (NCI-H23; NCI-H23, read-out: pLC50 (converted)) was greater than 100 µM. For the same compound, the TGI (NCI-H23; NCI-H23, read-out: pTGI) was greater than 100 µM, the Activity (SK-OV-3 [15]) was “Active” and the GI50 (SF-268; SF-268) was 100 nM. For the same compound, the CC50 (SF-268; SF-268, read-out: pLC50 (converted)) was greater than 100 µM and the TGI (SF-268; SF-268, read-out: pTGI) was greater than 100 µM.
